This is an account of results in ChEMBL document CHEMBL2086358, “Discovery of structurally-diverse inhibitor scaffolds by high-throughput screening of a fragment library with dimethylarginine dimethylaminohydrolase” (Bioorg Med Chem, 2012).

SMILES strings stand for the structures. Active and inactive are the calls of the source. The calls are words filed in the database; no cut-off is given here.

Experiment [1] concerns the target T1, N(G),N(G)-dimethylarginine dimethylaminohydrolase 1 (Homo sapiens, UniProt O94760). Briefly: Competitive inhibition of human recombinant His6-tagged DDAH1 expressed in Escherichia coli BL21(DE3) using Nomega,Nomega-dimethyl-L-arginine as substrate after 80 mins by double-reciprocal plot analysis.
For experiment [2], the target named is T1, N(G),N(G)-dimethylarginine dimethylaminohydrolase 1. Briefly: Inhibition of human recombinant His6-tagged DDAH1 expressed in Escherichia coli BL21(DE3) using S-methyl-L-thiocitrulline as substrate at 100 uM by CPM-based fluorescence spectrophotometry. An outline of the steps:
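Primary HTS run in duplicate. Compound at 100 μM with human DDAH-1 (20 nM), S-methyl-L-thiocitrulline (0.4 μM) and CPM (3.5 μM) in K2HPO4 172 mM, KCl 172 mM, EDTA 2 mM, Tween-20 0.02%, DMSO 1%, pH 7.3. Enzyme–compound preincubation 10 min.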

For experiment [3] the target is unchanged. The experiment can be described thus: Inhibition of human recombinant His6-tagged DDAH1 expressed in Escherichia coli BL21(DE3) using Nomega,Nomega-dimethyl-L-arginine as substrate at 400 uM after 1 to 2 hrs by colorimetric ureido derivitization assay. An outline of the steps:
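Rapid-onset secondary assay. Compound (400 μM) mixed with ADMA (300 μM, 2.5-fold over KM) in Reaction Buffer (Na2HPO4 172 mM, KCl 172 mM, Tween-20 0.02%, EDTA 2 mM, pH 7.3). Started with human DDAH-1 (1 μM final), run 1–2 h, quenched with HCl (1 M final). Ureido product read colorimetrically; ≥20% inhibition counted as a hit.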

Experiment [4] shares this target. The experiment can be described thus: Inhibition of human recombinant His6-tagged DDAH1 expressed in Escherichia coli BL21(DE3) using Nomega,Nomega-dimethyl-L-arginine as substrate at 400 uM incubated for 10 to 20 mins prior to substrate addition measured after 1 to 2 hrs by colorimetric ureido derivitization assay in presence of 2 mM reduced glutathione. In a few lines:
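Compound (400 μM) preincubated 10–20 min at room temperature with human DDAH-1 (1 μM) and reduced glutathione (2 mM) in Reaction Buffer, pH 7.3. ADMA (300 μM) then added; 1–2 h at room temperature, HCl quench (1 M final), colorimetric ureido derivatization. Inhibition compared against assays without glutathione.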

Experiment [5] relates to Pseudomonas aeruginosa. Briefly: Inhibition of Pseudomonas aeruginosa His6-tagged DDAH expressed in Escherichia coli BL21(DE3) using S-methyl-Lthiocitrulline as substrate up to 1 mM measured every 20 secs for 10 mins by fluorescence spectrophotometry.
Experiment [6] addresses T1, N(G),N(G)-dimethylarginine dimethylaminohydrolase 1. Briefly: Reversible inhibition of human recombinant His6-tagged DDAH1 expressed in Escherichia coli BL21(DE3) using 1 mM Nomega,Nomega-dimethyl-L-arginine as substrate incubated up to 120 mins prior to substrate addition measured after 120 mins by colorimetric ureido derivitization assay. In a few lines: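 Human DDAH-1 (30 μM) incubated at room temperature with compound (0–2 mM) in Na2HPO4 100 mM, NaCl 100 mM, EDTA 2 mM, Tween-20 0.02%, pH 7.25, with or without reduced glutathione (2 mM). After 0–120 min, diluted 40-fold into ADMA (1 mM) in the same buffer. Incubated a further 120 min, quenched with HCl (300 mM final), and L-citrulline read colorimetrically.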

For experiment [7] the target is unchanged. Briefly: Inhibition of human recombinant His6-tagged DDAH1 expressed in Escherichia coli BL21(DE3) using Nomega,Nomega-dimethyl-L-arginine as substrate after 80 mins by colorimetric ureido derivitization assay.
For experiment [8], the system named is Pseudomonas aeruginosa. The experiment can be described thus: Inhibition of Pseudomonas aeruginosa His6-tagged DDAH expressed in Escherichia coli BL21(DE3) using S-methyl-Lthiocitrulline as substrate at 100 uM measured every 20 secs for 10 mins.
The target of experiment [9] is T1, N(G),N(G)-dimethylarginine dimethylaminohydrolase 1. Briefly: Inhibition of human recombinant His6-tagged DDAH1 expressed in Escherichia coli BL21(DE3) using Nomega,Nomega-dimethyl-L-arginine as substrate at 400 uM by colorimetric ureido derivitization assay. The note with it: TDE = time-dependent effect.
For experiment [10], the system named is Pseudomonas aeruginosa. The experiment can be described thus: Ratio of Kinact to KI for Pseudomonas aeruginosa His6-tagged DDAH expressed in Escherichia coli BL21(DE3) using S-methyl-Lthiocitrulline as substrate up to 1 mM measured every 20 secs for 10 mins by fluorescence spectrophotometry.

T1 sequence (O94760 whole entry): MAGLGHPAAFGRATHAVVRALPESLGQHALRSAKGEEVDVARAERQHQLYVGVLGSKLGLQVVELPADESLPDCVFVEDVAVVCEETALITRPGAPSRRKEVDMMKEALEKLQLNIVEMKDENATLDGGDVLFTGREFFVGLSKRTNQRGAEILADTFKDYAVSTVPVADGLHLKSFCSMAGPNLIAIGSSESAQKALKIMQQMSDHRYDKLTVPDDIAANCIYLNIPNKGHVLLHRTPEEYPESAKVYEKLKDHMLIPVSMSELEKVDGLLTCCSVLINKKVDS

As usually defined, the Ki is the equilibrium dissociation constant of an inhibitor or competing ligand from its target. As a reminder, the inhibition is the relative decrease from the control value, in per cent. Usually IC50 stands for the concentration needed to halve the response being measured. In the case of `CCc1nc2ccccc2[nH]1`, the Ki in experiment [1] is 800 µM. For the same compound, the inhibition was found to be 4% in experiment [2], 36% in experiment [3], 25% in [4] and 1% in the experiment on Pseudomonas aeruginosa [8]. Further, in the experiment on Pseudomonas aeruginosa [5], the inhibition entry was “inactive”. The inhibition result in [6] was “Active”. Also, in [7], the IC50 came to 1400 µM.
On to `OCc1cc(Cl)ccn1`, for which the inhibition in experiment [2] is 17%; in [9], “tde”; in experiment [3], 56%; in experiment [4], 46%; in the experiment with Pseudomonas aeruginosa [8] it was 50%. Also, the Ratio in the experiment with Pseudomonas aeruginosa [10] was found to be 0.65 M⁻¹ s⁻¹.
For `NCCSc1nc2ccccc2o1`, in experiment [1], the Ki was determined as 1700 µM. The inhibition in [3] came out at 21%; in [4] it was 23%. Also, the inhibition entry in [6] was “Active”. Further, the IC50 in experiment [7] worked out at 2700 µM.
Turning to `Cc1cc(Br)ccn1`, the inhibition in experiment [2] is 55%; in [9], “tde”; in experiment [3], 74%; in [4], 95%; with Pseudomonas aeruginosa [8] it was 89%. Further, the Ratio with Pseudomonas aeruginosa [10] amounted to 4.8 M⁻¹ s⁻¹.
